Test results taken from ChEMBL document CHEMBL4020830, “Design, Synthesis, and Evaluation of a Novel Series of Indole Sulfonamide Peroxisome Proliferator Activated Receptor (PPAR) α/γ/δ Triple Activators: Discovery of Lanifibranor, a New Antifibrotic Clinical Candidate” (J Med Chem, 2018).
The source made the active and inactive calls. The rule behind the calls is not given here.

Tests used:
[1] = target: T1, Peroxisome proliferator-activated receptor gamma (Mus musculus, UniProt P37238); test: Transactivation of mouse GAL4-fused PPARgamma LBD expressed in African green monkey COS7 cells co-expressing 5Gal4 pGL3 TK Luc after overnight incubation by luciferase reporter gene assay
T1 sequence (P37238 whole entry): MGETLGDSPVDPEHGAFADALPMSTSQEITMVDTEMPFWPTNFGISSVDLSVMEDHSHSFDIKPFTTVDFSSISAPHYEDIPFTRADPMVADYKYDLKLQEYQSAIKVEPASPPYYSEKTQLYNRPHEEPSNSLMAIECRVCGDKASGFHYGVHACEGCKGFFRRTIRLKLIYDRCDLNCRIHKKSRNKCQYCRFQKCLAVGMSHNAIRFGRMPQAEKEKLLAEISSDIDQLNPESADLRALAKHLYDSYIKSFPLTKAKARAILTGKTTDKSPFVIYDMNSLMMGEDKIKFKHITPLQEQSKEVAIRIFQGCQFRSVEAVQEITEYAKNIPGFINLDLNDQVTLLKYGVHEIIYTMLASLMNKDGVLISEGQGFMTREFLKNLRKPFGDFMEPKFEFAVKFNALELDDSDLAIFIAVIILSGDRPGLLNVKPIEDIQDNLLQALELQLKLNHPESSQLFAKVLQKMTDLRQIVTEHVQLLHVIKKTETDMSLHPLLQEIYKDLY

[2] = target: T2, Peroxisome proliferator-activated receptor delta (Mus musculus) (UniProt P35396); test: Transactivation of mouse GAL4-fused PPARdelta LBD expressed in African green monkey COS7 cells co-expressing 5Gal4 pGL3 TK Luc after overnight incubation by luciferase reporter gene assay relative to GW501516; type: cell-based
T2 sequence (whole entry): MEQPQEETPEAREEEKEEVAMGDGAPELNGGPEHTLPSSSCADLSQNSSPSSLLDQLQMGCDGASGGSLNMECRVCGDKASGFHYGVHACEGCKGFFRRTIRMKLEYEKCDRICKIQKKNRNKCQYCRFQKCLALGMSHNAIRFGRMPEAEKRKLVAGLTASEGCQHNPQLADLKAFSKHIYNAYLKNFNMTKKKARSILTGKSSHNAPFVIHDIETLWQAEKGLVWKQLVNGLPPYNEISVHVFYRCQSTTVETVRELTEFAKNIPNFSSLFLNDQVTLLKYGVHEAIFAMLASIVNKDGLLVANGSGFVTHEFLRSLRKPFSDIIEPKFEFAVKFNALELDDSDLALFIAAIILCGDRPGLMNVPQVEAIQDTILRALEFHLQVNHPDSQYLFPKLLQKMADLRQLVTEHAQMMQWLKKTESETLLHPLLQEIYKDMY
Procedure, shortened: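 Cell-based Gal-4 transactivation assay in COS-7 cells transfected with PPARα, PPARδ or PPARγ ligand-binding domain. EC50 and Emax were derived, with Emax as maximum activation in percent of control. EC50s are means of at least two independent experiments performed in triplicate.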

[3] = test system: Mus musculus; test: Antidiabetic activity in C57BL/Ks mouse model of diabetic dyslipidemia assessed as decrease in plasma glucose level administered via oral gavage qd for 5 days measured 4 hrs post last dose; type: functional
Procedure, shortened: (§1)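 Homozygous male C57BL/Ks-db (db/db) mice were gavaged once daily at 10 or 30 mg/kg, for 5 or 10 days. Retro-orbital blood was drawn before treatment and 4 h after the last gavage. Glucose and triglycerides were measured in serum. Results are expressed as % variation on the final day versus the control group. Analysis was one-way ANOVA with Dunnett's test.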

[4] = target: T3, Peroxisome proliferator-activated receptor gamma (Homo sapiens, UniProt P37231)
T3 sequence (P37231 whole entry): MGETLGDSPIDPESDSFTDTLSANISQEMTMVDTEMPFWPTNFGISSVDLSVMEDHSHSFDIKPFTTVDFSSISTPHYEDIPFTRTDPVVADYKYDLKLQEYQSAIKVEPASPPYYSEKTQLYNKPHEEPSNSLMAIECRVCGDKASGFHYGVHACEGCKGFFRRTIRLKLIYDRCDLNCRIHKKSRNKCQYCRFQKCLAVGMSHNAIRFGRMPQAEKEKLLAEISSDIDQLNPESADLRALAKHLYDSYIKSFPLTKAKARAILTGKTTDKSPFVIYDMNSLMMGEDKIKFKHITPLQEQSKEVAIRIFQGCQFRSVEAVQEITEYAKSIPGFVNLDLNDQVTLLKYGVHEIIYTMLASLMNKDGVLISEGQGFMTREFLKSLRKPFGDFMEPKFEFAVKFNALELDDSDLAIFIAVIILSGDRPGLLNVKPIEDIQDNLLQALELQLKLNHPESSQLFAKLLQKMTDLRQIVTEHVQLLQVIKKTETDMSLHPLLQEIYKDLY

[5] = test system: Mus musculus; test: Increase in plasma adiponctin level in C57Bl6/J mouse model of CCl4-induced liver fibrosis at 3 to 30 mg/kg, po qd for 3 weeks; type: functional, organism-based
Procedure, shortened: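 CCl4-induced liver fibrosis mice were dosed orally once daily at 3, 10 or 30 mg/kg for 3 weeks. Controls were CCl4-vehicle, vehicle oil and saline-injected groups. Liver collagen was scored by picrosirius red staining of histological sections. Plasma triglycerides and adiponectin were also measured. Analysis was one-way ANOVA with Dunnett's test.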

[6] = test system: Rattus norvegicus; test: Toxicity in Sprague-Dawley rat assessed as effect on plasma volume at 100 to 1000 mg/kg for 4 weeks by evans blue dye based assay; type: organism-based; conditions: in vivo, 672 h
Procedure, shortened: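 Sprague-Dawley rats were treated at 100 and 1000 mg/kg. Hematocrit and plasma volume were measured after 4 weeks and heart weight after 6 weeks. Analysis was one-way ANOVA with Dunnett's test versus control.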

[7] = target: T3, Peroxisome proliferator-activated receptor gamma; remark: listed apart in the source
[8] = test system: Mus musculus; test: Hypolipidemic activity in C57BL/Ks mouse model of diabetic dyslipidemia assessed as decrease in plasma triglyceride level at 10 mg/kg, po qd administered via gavage for 10 days measured 4 hrs post last dose; type: functional, organism-based; procedure, shortened: as §1
[9] = test system: Mus musculus; test: Antidiabetic activity in C57BL/Ks mouse model of diabetic dyslipidemia assessed as decrease in plasma glucose level at 10 mg/kg, po qd administered via gavage for 10 days measured 4 hrs post last dose; type: functional, organism-based; procedure, shortened: as §1

Compound	EC50 [1] [µM]	Emax [2] [%]	Activity [3]	EC50 [4] [µM]	Activity [5]	Activity [6]	EC50 [7] [µM]	Activity [8]	Activity [9]
O=C(O)CCCc1cc2cc(Cl)ccc2n1S(=O)(=O)c1ccc2ncsc2c1 [LANIFIBRANOR]	0.202	131	Dose-dependent effect	1.92	Active	Non-Toxic	4.11		
O=C(O)CCc1cc2cc(Cl)ccc2n1S(=O)(=O)c1ccccc1								inactive	inactive
